Data from ChEMBL document CHEMBL3593225 (Bioorg Med Chem, 2015).
Calls of active or inactive are those of the source. The rule behind the calls is not given here.

Legend:
[1] = molecular target: T1, 5-hydroxytryptamine receptor 1A (Homo sapiens) (UniProt P08908); test: Agonist activity at human 5-HT1A receptor expressed in CHO cells assessed as inhibition of forskolin-stimulated cAMP accumulation after 15 mins by ELISA relative to 5-HT; type: functional, cell-based
T1 sequence (whole entry): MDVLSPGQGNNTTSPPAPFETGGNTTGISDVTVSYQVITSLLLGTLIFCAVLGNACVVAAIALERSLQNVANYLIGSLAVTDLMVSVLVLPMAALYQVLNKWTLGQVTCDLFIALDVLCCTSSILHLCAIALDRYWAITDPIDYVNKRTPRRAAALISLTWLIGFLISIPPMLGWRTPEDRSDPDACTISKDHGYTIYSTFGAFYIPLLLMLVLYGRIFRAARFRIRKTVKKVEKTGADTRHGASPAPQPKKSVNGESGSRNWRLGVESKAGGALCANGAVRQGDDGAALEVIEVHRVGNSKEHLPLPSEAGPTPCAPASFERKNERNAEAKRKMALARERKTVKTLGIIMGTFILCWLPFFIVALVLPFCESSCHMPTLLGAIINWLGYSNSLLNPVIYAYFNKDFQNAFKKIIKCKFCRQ
Method in brief: (§1)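 CHO-1A cells (10^4/well) grown 24 h, then 24 h in serum-free DMEM/F-12. Compounds co-incubated with 1 μM forskolin for 15 min at 37 °C in serum-free medium with 5 μM pargyline and 2.5 mM theophylline. Lysis in 1% Triton X-100/0.1 M HCl, cAMP measured by acetylated ELISA. Forskolin alone set as 0%, 5-HT maximum as 100%. Sigmoidal or Gaussian bell-shaped fits.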

[2] = molecular target: T2, 5-hydroxytryptamine receptor 1A (Homo sapiens, UniProt P08908); test: Agonist activity at human 5-HT1A receptor expressed in human HeLa cell membranes assessed as stimulation of [35S]GTPgammaS binding after 20 mins by liquid scintillation counting analysis; type: functional
T2 sequence (P08908 whole entry): T1 sequence (whole entry)

[3] = molecular target: T1, 5-hydroxytryptamine receptor 1A (Homo sapiens); test: Agonist activity at human 5-HT1A receptor expressed in CHO cells after 90 mins by beta-arrestin-2 recruitment assay relative to 5-HT; type: cell-based
Method in brief: (§2)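 PathHunter enzyme-complementation β-arrestin-2 recruitment in CHO-K1 cells carrying HTR1A, 10^4 cells/well, plated 24–48 h at 37 °C before use. Compounds from methanol stocks, final 0.1–100 μM, applied for 90 min at 37 °C. Detection reagents then added for 60 min at room temperature, luminescence read. Pooled from 3–4 independent experiments in duplicate, with 5-HT on every plate as reference.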

[4] = molecular target: T1, 5-hydroxytryptamine receptor 1A (Homo sapiens); test: Agonist activity at human 5-HT1A receptor expressed in CHO cells assessed as ERK1/2 phosphorylation at 1 uM after 5 mins by Western blot analysis relative to control; type: cell-based
Method in brief: (§3)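 CHO-1A cells (2 × 10^5/well) grown 24 h, then 24 h serum-free. Agonists given at 1 μM in medium with 5 μM pargyline and 2.5 mM theophylline for 5 min at 37 °C. Lysates in SDS buffer with protease/phosphatase inhibitors. Phospho-ERK1/2 Western blot densitometry normalized to calnexin, untreated baseline subtracted, 5-HT set as 100%. Three experiments in triplicate, one-way ANOVA with Dunnett's test against untreated.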

[5] = molecular target: T2, 5-hydroxytryptamine receptor 1A; test: Agonist activity at human 5-HT1A receptor expressed in CHO cells assessed as inhibition of forskolin-stimulated cAMP accumulation after 15 mins by ELISA; type: functional, cell-based
Method in brief: as §1, with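 “ELISA.” for “ELISA. Forskolin alone set as 0%, 5-HT maximum as 100%.”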

[6] = molecular target: T1, 5-hydroxytryptamine receptor 1A (Homo sapiens); test: Ratio for agonist activity at human 5-HT1A receptor expressed in CHO cells by forskolin-stimulated cAMP accumulation assay to agonist activity at human 5-HT1A receptor expressed in CHO cells by beta-arrestin-2 recruitment assay; type: functional, cell-based
[7] = molecular target: T2, 5-hydroxytryptamine receptor 1A; test: Agonist activity at human 5-HT1A receptor expressed in CHO cells after 90 mins by beta-arrestin-2 recruitment assay; type: cell-based
Method in brief: as §2, with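 “read.” for “read. Pooled from 3–4 independent experiments in duplicate, with 5-HT on every plate as reference.”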

[8] = molecular target: T1, 5-hydroxytryptamine receptor 1A (Homo sapiens); test: Agonist activity at human 5-HT1A receptor expressed in CHO cells assessed as ERK1/2 phosphorylation at 1 uM after 5 mins by Western blot analysis relative to 5-HT; type: cell-based; method in brief: as §3

Compound | Emax [1] | Ki [2] | Emax [3] | Activity [4] | EC50 [5] | Ratio [6] | EC50 [7] | Activity [8] | fold change (FC) [4]
COc1cccc(CCCCN2CCN(c3ccccn3)CC2)c1 | 53.4% | 23 nM | 5.9% | – | – | – | – | – | –
CCCN(CCC)C1CCc2cccc(O)c2C1 (racemic) | – | – | 44.5% | – | – | – | – | – | –
COc1cccc2c(CCCN3CCN(c4ccccn4)CC3)cccc12 | 53.6% | 0.38 nM | 10.7% | inactive | 1.26 nM | – | – | – | –
COc1cccc2c1CCC/C2=C\CCN1CCN(c2ccccn2)CC1 | 66.9% | 0.31 nM | 22.8% | – | 2.95 nM | < 10 | 3390 nM | – | –
COc1ccc2c(c1)CC(CCN1CCN(c3ccccn3)CC1)CC2 (stereo unspecified) | 73.5% | 0.16 nM | 35.9% | – | 20.9 nM | < 10 | 3.55 nM | – | –
COc1cccc([C@H]2CC[C@H](N3CCN(c4ccccn4)CC3)CC2)c1 | 69.5% | 0.028 nM | 27.9% | – | 0.794 nM | < 10 | 0.324 nM | 30.4% | –
COc1cccc2c1CCCC2CCCN1CCN(c2ccccn2)CC1 (stereo unspecified) | – | 0.48 nM | – | – | 0.776 nM | – | – | – | –
NCCc1c[nH]c2ccc(O)cc12 | – | – | – | – | – | – | – | – | 6.4
